# Results of several laboratories.
# Compare with care: the assays were run in different laboratories.
# Target: MAP kinase-activated protein kinase 2 (MAPKAPK2, Homo sapiens, UniProt P49137)
Compound,effect on,mode,technique,tested at,measurement,result
CCN(CC)CCNC(=O)c1c(C)[nH]c(/C=C2\C(=O)Nc3ccc(F)cc32)c1C,enzyme activity,inhibitor,,0.3 µM,inhibition,7%
CCS(=O)(=O)c1cc2cc(C[C@@](O)(CC(C)(C)c3ccc(F)cc3C(N)=O)C(F)(F)F)[nH]c2cn1,cell-free assay,,competition with immobilised ligand,1 µM,remaining binding,100%
CC(C)(C)c1nc2c(s1)c1nc(N)ncc1c1ccc(NS(=O)(=O)c3c(F)cccc3F)c(F)c12,enzyme activity,inhibitor,radiometric,1 µM,remaining activity,69%
CC(C)(C)C(=O)c1sc(NC2CCCCC2)nc1N,enzyme activity,inhibitor,,10 µM,remaining activity,102%
COc1cc2ncnc(Nc3ccc(Oc4ccccc4)c(C)c3C)c2cc1OC,enzyme activity,inhibitor,,1 µM,inhibition,-17%
CCc1ccccc1C(=O)Nc1n[nH]c2c(C)c(F)c(C3C(C#N)=C(C)N(C)C(C)=C3C#N)cc12,cell-free assay,,competition with immobilised ligand,1 µM,remaining binding,100%
FC(F)(F)Oc1cccc(-c2cnc3ccc(-c4ccncc4)nn23)c1,enzyme activity,inhibitor,radiometric,1 µM,activity vs control,93%
Cc1ccc(NC(=O)c2ccc(CN3CCN(C)CC3)cc2)cc1Nc1nc(-c2cccnc2)cs1,cell-free assay,,,0.5 µM,remaining signal,102%
CN(C)C(=O)Cn1cc(-c2nc([C@@](C)(c3ccc(-c4cnc(N)nc4)cc3)C3CC3)no2)cn1,cell-free assay,,competition with immobilised ligand,1 µM,remaining binding,92%
O=C1Nc2ccc(Cl)cc2C1=Cc1cc(Cl)c(O)c(Cl)c1,cell-free assay,,,0.5 µM,remaining signal,100%
O=C1CCc2cc(Nc3cc(OC4CCOCC4)c([N+](=O)[O-])cc3Cl)ccc2N1,cell-free assay,,competition with immobilised ligand,1 µM,remaining binding,99%
CN1CC(Oc2cnc(C#N)cc2-c2ccn3nc(NC(=O)C4CC4)cc3c2)C1,enzyme activity,inhibitor,,1 µM,inhibition,-21%
Cc1ccc(NC(=O)c2ccc(C)c(C(F)(F)F)c2)cc1C#Cc1nn(C2CCC(O)CC2)c2ncnc(N)c12 (stereo not drawn),cell-free assay,,,10 µM,remaining signal,104%
CCC(=N\O)/C(C)=C/c1ccc(F)cc1,cell-free assay,,competition with immobilised ligand,1 µM,remaining binding,69%
Cc1ncc([N+](=O)[O-])n1C(=NO)c1ccccc1C(F)(F)F,enzyme activity,inhibitor,,10 µM,inhibition,21.4%
Cc1cnc(NC2CCOCC2)nc1-n1cnc(C(=O)NC(CN)c2cc(F)cc(Cl)c2)c1 (stereo not drawn),enzyme activity,inhibitor,radiometric,1 µM,remaining activity,108%
Cc1sc(C(=O)NC2COC2)cc1-n1cc(NC(=O)Nc2c(F)cccc2Cl)cn1,enzyme activity,inhibitor,,10 µM,remaining activity,93.6%
CCOc1cc(-c2nncn2C)ccc1Nc1ncc2cc(C)nc(NCC(C)(C)C)c2n1,enzyme activity,inhibitor,FRET,1 µM,inhibition,24%
CN(C)C1CCN(CC#Cc2nn(C3CCCC3)c3nc(NCc4ccccc4)ncc23)C1 (stereo not drawn),enzyme activity,inhibitor,FRET,10 µM,inhibition,0%
CNC(=O)c1cc(Oc2ccc(NC(=O)Nc3ccc(Cl)c(C(F)(F)F)c3)cc2)ccn1,enzyme activity,inhibitor,,10 µM,inhibition,6%
COc1cc(/C=C/C(=O)CC(=O)/C=C/c2ccc(O)c(OC)c2)ccc1O,enzyme activity,inhibitor,,1 µM,activity vs control,90%
CSc1nc(C)c(-c2ccnc(Nc3ccc(N4CCOCC4)cc3)c2)[nH]1,enzyme activity,inhibitor,,10 µM,inhibition,-1.9%
Cc1nc(C2CCN(C(=O)c3ccc(OC(F)(F)F)cc3N)CC2)c2ncc(N3CCN(C)CC3)cc2n1,cell-free assay,,competition with immobilised ligand,1 µM,remaining binding,100%
Cc1ccc(Nc2nccc(N(C)c3ccc4c(C)n(C)nc4c3)n2)cc1S(N)(=O)=O,enzyme activity,inhibitor,,0.3 µM,inhibition,4%
Cc1ccc(C(=O)Nc2ccc(CN3CCN(C)CC3)c(C(F)(F)F)c2)cc1C#Cc1cnc2cccnn12,enzyme activity,inhibitor,,23.5 nM,remaining activity,100%
Oc1cccc(-c2nc(N3CCOCC3)c3oc4ncccc4c3n2)c1,enzyme activity,inhibitor,,10 µM,remaining activity,90%
Nc1nc(Nc2ccccc2)sc1C(=O)c1c(F)cccc1F,enzyme activity,inhibitor,,10 µM,remaining activity,99%
Nc1cnc(N2CCc3cc(S(=O)(=O)Nc4c(F)cc(Cl)cc4F)cc(N4CCCC4=O)c32)nc1,cell-free assay,,competition with immobilised ligand,1 µM,remaining binding,100%
COc1cc(Nc2c(C#N)cnc3cc(OCCCN4CCN(C)CC4)c(OC)cc23)c(Cl)cc1Cl,cell-free assay,,,0.5 µM,remaining signal,94.7%
O=C(CSc1nc2nccnc2c(=O)n1CCc1ccccc1)Nc1nccs1,enzyme activity,inhibitor,,10 µM,inhibition,6%
COc1cc(Nc2cnc(C#N)c(O[C@H](C)CN(C)C)n2)ncc1-c1cnn(C)c1,enzyme activity,inhibitor,radiometric,1 µM,remaining activity,112%
CS(=O)(=O)N1CCCC(NC(=O)[C@H](CCC2CCCCC2)NC(=O)c2ccc(CNc3ncnc4c3nnn4-c3ccccc3)cc2)C1 (stereo partly drawn),cell-free assay,,competition with immobilised ligand,0.1 µM,remaining binding,100%
CCCOc1ccc(OC)c(F)c1C(=O)c1ccc(C(=O)N[C@@H]2CNC[C@H]2NC(=O)c2ccc3[nH]ncc3c2)cc1,enzyme activity,inhibitor,,10 µM,remaining activity,49%
